{"data": "Assay results pooled from the literature", "note": "Lines come from different studies, so protocols differ."}
{"Compound": "NCc1cc2c(cc1F)C(=O)N(C1CCC(=O)NC1=O)C2 (centres unmarked)", "system": "male cynomolgus monkey, plasma", "setting": "oral, 0.3 mg/kg", "quantity": "half-life", "value": "2.2 h"}
{"Compound": "CC(=O)Nc1ccc(O)cc1", "target or system": "THLE-2", "test": "cell growth or viability, MTT", "setting": "100 µM, 72 h", "quantity": "viability", "value": "29.1%"}
{"Compound": "CC[C@H](C)[C@H](NC(=O)[C@@H]1CCCN1C(=O)CNC(=O)[C@H](Cc1ccccc1)NC(=O)[C@H](CC(N)=O)NC(=O)[C@H](CC(N)=O)NC(=O)[C@H](CO)NC(=O)[C@H](CO)NC(=O)[C@H](Cc1c[nH]cn1)NC(=O)[C@H](CCCNC(=N)N)NC(=O)[C@H](CC(C)C)NC(=O)[C@H](Cc1ccccc1)NC(=O)[C@H](CCC(=O)O)NC(=O)[C@H](C)NC(=O)[C@H](CC(C)C)NC(=O)[C@H](CCCNC(=N)N)NC(=O)[C@H](CCC(N)=O)NC(=O)[C@@H](NC(=O)[C@H](C)NC(=O)[C@@H]1CSSC[C@H](NC(=O)[C@H](CCCCN)NC(=O)CC[C@H](NC(=O)CCCCCCCCCCCCCCCCCCC(=O)O)C(=O)O)C(=O)N[C@@H](CC(N)=O)C(=O)N[C@@H]([C@@H](C)O)C(=O)N[C@@H](C)C(=O)N[C@@H]([C@@H](C)O)C(=O)N1)[C@@H](C)O)C(=O)N[C@@H](CC(C)C)C(=O)N1CCC[C@H]1C(=O)N1CCC[C@H]1C(=O)N[C@H](C(=O)N[C@@H](CC(N)=O)C(=O)N[C@H](C(=O)NCC(=O)N[C@@H](CO)C(=O)N[C@@H](CC(N)=O)C(=O)N[C@H](C(=O)N1CCC[C@H]1C(N)=O)[C@@H](C)O)C(C)C)[C@@H](C)O", "system": "cynomolgus monkey, plasma", "setting": "subcutaneous, 20 nmol/kg, single dose", "quantity": "half-life", "value": "62 h"}
{"Compound": "Cc1c(C)c2c(c(C)c1O)CCC(C)(COc1ccc(CC3SC(=O)NC3=O)cc1)O2 (centres unmarked)", "target or system": "THLE-2", "test": "cell growth or viability, MTT", "setting": "100 µM, 72 h", "quantity": "viability", "value": "9%"}
{"Compound": "CNS(=O)(=O)c1ccc(Nc2ncc3cc(Cl)c(=O)n(C4CCCC4)c3n2)c(C)c1", "system": "rat, plasma", "setting": "oral, 10 mg/kg", "quantity": "bioavailability", "value": "3%"}
{"Compound": "C[C@H]1Oc2cc(cnc2N)-c2c(nn(C)c2C#N)CN(C)C(=O)c2ccc(F)cc21", "system": "male Sprague-Dawley rat, plasma", "setting": "oral, 50 mg/kg, single dose", "quantity": "Cmax", "value": "2480 ng/mL"}
{"Compound": "C[C@]1(O)CCCN(c2nc(Nc3ccc(S(=O)(=O)N[C@H]4CC[C@H](CN5CCN(c6ccc(C7CCC(=O)NC7=O)c(F)c6)CC5)CC4)cc3F)ncc2C(F)(F)F)C1 (some centres unmarked)", "system": "rat, plasma", "setting": "oral, 10 mg/kg", "quantity": "bioavailability", "value": "24%"}
{"Compound": "COc1nc(-c2cccc(-c3ccccc3)c2C)ccc1CNCCNC(=O)CCCCCCCCCCC(=O)N1CCN(CCNC(=O)c2cc3c(=O)n4cccc(C)c4nc3n(CCc3cccs3)c2=N)CC1", "system": "male Sprague-Dawley rat, plasma", "setting": "intraperitoneal, 4 mg/kg", "quantity": "Cmax", "value": "300 ng/mL"}
